# How the values were obtained:
# [1] = feces at 2 h p.i.; ref [14]; cited from earlier work
# [2] = Biodistribution of 99mTc radiotracer in tumor-bearing mice; format: in vivo, BALB/c nude mice; settings: female, BALB/c nude, mouse, iv, 0.1 MBq, total radioactivity
# Outline: (§1)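 Female BALB/c nude mice (4–5 weeks, 16–20 g) carried U87MG cells (5 × 10^6, s.c. shoulder flank) and were used at a tumor volume of ~400 mm3 (~10 days). Each received ~0.1 MBq of 99mTc tracer (~2 ng HYNIC conjugate) in saline by tail vein. Five animals were killed per time point (5, 30, 60, 120 min p.i.). Organs were weighed and γ-counted as %ID/g, and tumor-to-background ratios were reported as mean ± SD.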
# [3] = tested on: BALB/c nude mice bearing U87MG human glioma xenografts; experiment: as above; format: in vivo; settings: BALB/c nude mice with U87MG xenografts, mean ± SD, n = 5
# Outline: as §1
# integrin αvβ3 = experiment: Monitoring αvβ3 expression by SPECT/CT in three tumor models; format: in vivo, athymic nu/nu mice; settings: SPECT/CT of tumor-bearing athymic nude mice, ~50 MBq
# Outline: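 Female athymic nu/nu mice (4–5 weeks) received 5 × 10^6 cells in 0.1 mL saline: U87MG and PC-3 into shoulder flanks, MDA-MB-435 into breast fat pads. At tumor sizes of 0.1–0.5 g, they were given tracer i.v. and imaged on a multi-pinhole (1.0 mm) SPECT/CT at 60 min p.i. under ~3.0% isoflurane. Tumor ROIs came from CT, and activity was converted via a γ-counter-calibrated standard curve to %ID/g, assuming ~1 g/cm3.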
# Metabolism = format: in vivo; settings: athymic nude mice (n = 3); ~10 MBq tail vein; feces at 2 h p.i.; radio-HPLC
# Outline: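 Athymic nude mice (n = 3) received ~10 MBq tracer i.v. Feces collected at 120 min p.i. were counted, suspended in 20% aqueous acetonitrile, vortexed ~5 min and centrifuged at 8,000 rpm. The supernatant was counted, filtered at 0.20 µm and run on radio-HPLC (C8, 1 mL/min; 25 mM NH4OAc pH 6.8/acetonitrile, isocratic 5 min then gradient to 60% acetonitrile at 20 min).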
compound,measurement,setting,value
"N=C(N)NCCC[C@@H]1NC(=O)[C@H](CCCCNC(=O)CCOCCOCCOCCOCCNC(=O)CC[C@H](NC(=O)CCOCCOCCOCCOCCNC(=O)c2ccc(NN)nc2)C(=O)NCCOCCOCCOCCOCCC(=O)NCCCC[C@@H]2NC(=O)[C@@H](Cc3ccccc3)NC(=O)[C@H](CC(=O)O)NC(=O)CNC(=O)[C@H](CCCNC(=N)N)NC2=O)NC(=O)[C@@H](Cc2ccccc2)NC(=O)[C@H](CC(=O)O)NC(=O)CNC1=O [^99mTc-3P-RGD2, [^99mTc(HYNIC-3P-RGD2)(tricine)(TPPTS)], metal not drawn]",Radiotracer remaining intact in the feces samples,[1],70%
same,tissue uptake at 2 h,[2]; blood,0.32 ± 0.06 %ID/g
same,tissue uptake at 0.5 h,[2]; brain,0.41 ± 0.17 %ID/g
same,tissue uptake at 1 h,[2]; brain,0.41 ± 0.05 %ID/g
same,tissue uptake at 2 h,[2]; brain,0.23 ± 0.09 %ID/g
same,tissue uptake at 1 h,[2]; eyes,2.57 ± 0.59 %ID/g
same,tissue uptake at 2 h,[2]; eyes,2.12 ± 0.86 %ID/g
same,tissue uptake at 0.5 h,[2]; heart,3.48 ± 0.45 %ID/g
same,tissue uptake at 1 h,[2]; heart,3.13 ± 0.44 %ID/g
same,tissue uptake at 2 h,[2]; heart,2.07 ± 0.75 %ID/g
same,tissue uptake at 0.5 h,[2]; intestine,4.24 ± 1.54 %ID/g
same,tissue uptake at 1 h,[2]; intestine,5.45 ± 1.47 %ID/g
same,tissue uptake at 2 h,[2]; intestine,3.37 ± 1.32 %ID/g
same,tissue uptake at 0.5 h,[2]; kidneys,32.9 ± 2.94 %ID/g
same,tissue uptake at 1 h,[2]; kidneys,24.6 ± 3.59 %ID/g
same,tissue uptake at 2 h,[2]; kidneys,19.1 ± 2.6 %ID/g
same,tissue uptake at 0.5 h,[2]; liver,5.82 ± 0.79 %ID/g
same,tissue uptake at 1 h,[2]; liver,4.83 ± 0.6 %ID/g
same,tissue uptake at 2 h,[2]; liver,4.52 ± 0.76 %ID/g
same,tissue uptake at 0.5 h,[2]; lungs,4.24 ± 0.87 %ID/g
same,tissue uptake at 1 h,[2]; lungs,3.5 ± 1.01 %ID/g
same,tissue uptake at 2 h,[2]; lungs,2.39 ± 0.71 %ID/g
same,tissue uptake at 0.5 h,[2]; muscle,2.25 ± 0.48 %ID/g
same,tissue uptake at 1 h,[2]; muscle,1.5 ± 0.49 %ID/g
same,tissue uptake at 2 h,[2]; muscle,1.23 ± 0.21 %ID/g
same,tissue uptake at 0.5 h,[2]; spleen,5.03 ± 0.45 %ID/g
same,tissue uptake at 1 h,[2]; spleen,4.02 ± 0.7 %ID/g
same,tissue uptake at 2 h,[2]; spleen,3.8 ± 0.5 %ID/g
same,tissue to tissue ratio at 0.5 h,[2]; tumor / blood,4.33 ± 0.12
same,tissue to tissue ratio at 1 h,[2]; tumor / blood,5.86 ± 2.21
same,tissue to tissue ratio at 2 h,[2]; tumor / blood,12 ± 3.62
same,tissue to tissue ratio at 0.5 h,[2]; tumor / liver,1.16 ± 0.54
same,tissue to tissue ratio at 1 h,[2]; tumor / liver,1.1 ± 0.54
same,tissue to tissue ratio at 2 h,[2]; tumor / liver,0.84 ± 0.1
same,tissue to tissue ratio at 0.5 h,[2]; tumor / lung,1.52 ± 0.74
same,tissue to tissue ratio at 1 h,[2]; tumor / lung,1.33 ± 0.52
same,tissue to tissue ratio at 2 h,[2]; tumor / lung,1.74 ± 0.63
same,tissue to tissue ratio at 0.5 h,[2]; tumor / muscle,1.85 ± 1.38
same,tissue to tissue ratio at 1 h,[2]; tumor / muscle,2.25 ± 1.56
same,tissue to tissue ratio at 2 h,[2]; tumor / muscle,3.09 ± 0.4
same,tissue uptake at 0.5 h,[2]; tumor,6.77 ± 1.3 %ID/g
same,tissue uptake at 1 h,[2]; tumor,4.62 ± 0.57 %ID/g
same,tissue uptake at 2 h,[2]; tumor,3.93 ± 0.63 %ID/g
same,tissue uptake at 0.5 h,[2]; whole blood,1.54 ± 0.14 %ID/g
same,tissue uptake at 1 h,[2]; whole blood,0.87 ± 0.1 %ID/g
[^99mTc(HYNIC-4P-RGD3)(tricine)(TPPTS)] (head to tail) [^99mTc-4P-RGD3],Tumor/Blood ratio,[3]; 5 min p.i.,1.23 ± 0.34
same,Tumor/Liver ratio,[3]; 5 min p.i.,0.55 ± 0.16
same,Tumor/Lung ratio,[3]; 5 min p.i.,0.69 ± 0.15
same,Tumor/Muscle ratio,[3]; 5 min p.i.,1.80 ± 0.48
same,Tumor/Blood ratio,[3]; 30 min p.i.,3.69 ± 0.48
same,Tumor/Liver ratio,[3]; 30 min p.i.,0.79 ± 0.11
same,Tumor/Lung ratio,[3]; 30 min p.i.,1.07 ± 0.13
same,Tumor/Muscle ratio,[3]; 30 min p.i.,2.29 ± 0.34
same,Tumor/Blood ratio,[3]; 60 min p.i.,6.21 ± 2.34
same,Tumor/Liver ratio,[3]; 60 min p.i.,0.87 ± 0.25
same,Tumor/Lung ratio,[3]; 60 min p.i.,1.08 ± 0.25
same,Tumor/Muscle ratio,[3]; 60 min p.i.,1.78 ± 0.69
same,Tumor/Blood ratio,[3]; 120 min p.i.,8.21 ± 1.71
same,Tumor/Liver ratio,[3]; 120 min p.i.,0.70 ± 0.19
same,Tumor/Lung ratio,[3]; 120 min p.i.,1.45 ± 0.22
same,Tumor/Muscle ratio,[3]; 120 min p.i.,2.79 ± 0.55
same,Ranking order of tumor uptake values among tumor models,integrin αvβ3,U87MG > MDA-MB-435 >> PC-3
same,Radiotracer remaining intact in the feces sample,Metabolism,More than 95%

# Reference: paper PMC5002266 (Nuclear medicine and biology, 2016)
